Screening results (PubChem BioAssay)
hERG rescue – compounds protecting human hERG from proarrhythmic drug block; CHO-hERG, FluxOR thallium flux, dofetilide IC70 present; activation (rescue from dofetilide block), less the hit threshold, % at 10 µM; hit rate 0.51% among 310,000; AID 1511;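 active = activation above the mean of controls blocked by dofetilide plus 5 SD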;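 note: thallium influx through hERG after potassium depolarization seen as dye fluorescence rise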
Kir21 inh – blocks the mouse Kir2.1 inward-rectifier potassium channel. HEK293-Kir2.1, FluxOR thallium flux fluorescence; active compounds read low. B-score at 10 µM. hit rate 0.85% among 310,000. AID 1672;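 active = fluorescence ratio B-score at or below minus 3 SD of library scores, with starting-brightness B-score within 2 SD, cut at about -4.2 in these data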;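 note: channel flux triggered by added potassium and thallium sulfate stimulus; B-score of peak minus minimum fluorescence over baseline after thallium stimulus; more negative B-score means stronger Kir2.1 block with less thallium influx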
KCNQ1 inh – inhibitors of human KCNQ1 potassium channel. P51787. CHO-K1 KCNQ1, FluxOR thallium flux fluorescence; active compounds read high. B-score at 10 µM. hit rate 1.3% among 310,000;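 active = compounds whose thallium flux B-score, printed positive for inhibition, exceeds three library SD while starting fluorescence stays within three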;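 note: channel opened by potassium depolarization with thallium stimulus after 20 min compound exposure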
Target sequence (P51787 whole entry, looked up): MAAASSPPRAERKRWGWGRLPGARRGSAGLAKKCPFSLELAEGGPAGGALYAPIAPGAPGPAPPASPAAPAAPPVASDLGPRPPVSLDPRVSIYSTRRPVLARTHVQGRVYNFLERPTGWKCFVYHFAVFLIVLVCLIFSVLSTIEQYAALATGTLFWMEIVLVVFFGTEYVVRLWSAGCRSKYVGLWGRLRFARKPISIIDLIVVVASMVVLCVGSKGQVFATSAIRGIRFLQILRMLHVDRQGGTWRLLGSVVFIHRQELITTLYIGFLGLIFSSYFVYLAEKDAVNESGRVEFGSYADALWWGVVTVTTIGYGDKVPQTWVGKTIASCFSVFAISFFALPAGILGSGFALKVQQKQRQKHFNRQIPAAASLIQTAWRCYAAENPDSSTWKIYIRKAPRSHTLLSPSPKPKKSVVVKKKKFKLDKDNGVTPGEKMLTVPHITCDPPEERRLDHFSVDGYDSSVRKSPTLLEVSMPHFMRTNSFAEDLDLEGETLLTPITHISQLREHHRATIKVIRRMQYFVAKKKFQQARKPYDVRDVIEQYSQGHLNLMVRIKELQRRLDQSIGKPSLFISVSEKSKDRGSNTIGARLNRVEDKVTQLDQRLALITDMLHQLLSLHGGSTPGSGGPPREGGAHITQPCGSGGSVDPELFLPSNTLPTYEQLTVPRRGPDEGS
KCNQ1 pot – potentiates or activates the human KCNQ1 potassium channel; B-score at 10 µM; AID 2648; hit rate 0.35% among 310,000; CHO-K1 KCNQ1, thallium flux FluxOR fluorescence; active compounds read high;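 active = fluorescence ratio B-score, a plate-corrected score, at least three library SD, with initial intensity B-score within 5 SD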
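Medium – assay buffer, equal DMSO in all wells · Material – CHO-K1 cell line with stable KCNQ1 potassium channel expression · Signal – kinetic FluxOR thallium fluorescence, 10-s 1-Hz baseline, 110-s post-stimulus read · Compound – single concentration per compound, DMSO matched to controls · Schedule – 37 °C overnight plating, 90-min dark dye load, 20-min compound pretreatment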
KCNK3 inh – human KCNK3 channel inhibition, primary screen | CHO-KCNK3 thallium flux, FluxOR fluorescence; active compounds read low | B-score at 10 µM | hit rate 0.84% among 340,000;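 active = B-score under library mean minus 4 SD, starting fluorescence ratio at most library mean plus 5 SD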;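 note: more negative B-score means stronger inhibition of thallium flux through KCNK3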
KCNK9 inh – human KCNK9 channel inhibition; Q9NPC2; HEK293 KCNK9, FluxOR thallium flux fluorescence; active compounds read low; B-score at 10 µM; hit rate 1.2% among 310,000; AID 488922;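 active = ratio B-score over 3 SD below the library mean, with starting fluorescence within 5 SD of its mean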;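 note: negative B-score means less thallium flux so channel inhibition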
An asterisk follows results filed as active; i = inactive; · = not tested or not shown. In the library only some 3.7% were active in any assay of this set; here they are far more common.

SMILES | hERG rescue | Kir21 inh | KCNQ1 inh | KCNQ1 pot | KCNK3 inh | KCNK9 inh
O=C(NC(=S)N1CCN(c2ccccc2)CC1)c1ccccc1 | 10* | -0.72 | i | 20* | i | i
CC(CN1CCCC1)C(=O)NN (centres undefined) | -4 | 1 | i | i | i | i
CN(CC(=O)Nc1cccc(F)c1)CC(=O)Nc1cccc(S(=O)(=O)N(C)c2ccccc2)c1 | · | · | · | · | -9.3* | ·
O=C(c1cccc(NS(=O)(=O)c2ccc(F)c(F)c2)c1)N1CCCCC1 | · | · | · | · | i | ·
CC1(c2ccccc2)NC(=O)N(CC(=O)Nc2ccc3c(c2)OCO3)C1=O (centres undefined) | -10 | 0.21 | i | i | i | i
Cc1ccc(C)c(N2CCN(CCN3CCCCC3)CC2)c1 | -12 | 0.26 | i | i | i | i
O=C(COc1cccc([N+](=O)[O-])c1)NN1C(=O)c2ccccc2C1=O | 0 | 0.52 | i | i | i | i
COc1ccc([N+](=O)[O-])cc1NC(=S)NC(NC(=O)C(c1ccccc1)c1ccccc1)C(Cl)(Cl)Cl (centres undefined) | -11 | -0.18 | 14* | i | i | i
COc1cc(CN(C)C(C)C(=O)Nc2ccc([N+](=O)[O-])cc2Cl)ccc1OC(F)F (centres undefined) | -12 | -0.14 | i | i | i | i
OCCN1CCN(CC/C=C2/c3ccccc3Sc3ccc(C(F)(F)F)cc32)CC1 | -19 | -5.4* | i | i | i | i
CC1CCc2sc(C(=O)NN=C3CCC(c4ccccc4)CC3)cc2C1 (centres undefined) | -5 | 1.1 | i | i | i | i
COc1ccc(CC(=O)Nc2ccc(N3CCCC3)c(C)c2)cc1 | -5 | -9.8* | i | i | i | i
O=C(COc1ccc(Cl)cc1Cl)N(Cc1ccco1)C1CCS(=O)(=O)C1 (centres undefined) | -2 | -0.38 | i | i | i | -7*
COC(=O)[C@@H]1C[C@@H](c2ccccc2)[C@H](C)C1(C)C | · | · | · | · | i | ·
COc1ccc(NC(=S)N(CCCN2CCOCC2)C(C)c2cc3cccc(OC)c3o2)cc1 (centres undefined) | -14 | 0.75 | i | i | i | i
COC(=O)[C@]1(Cc2ccccc2)N[C@H](CN(C)S(=O)(=O)c2ccc(-c3ccccc3)cc2)[C@@H]2C(=O)N(Cc3ccccc3)C(=O)[C@@H]21 | · | · | · | · | i | ·
CCN(Cc1ccc2c(c1)OCCO2)C(=O)CN1C(=O)NC2(CCCCC2)C1=O | · | · | · | · | i | ·
CC(C)(C)c1ccc(OCCC(=O)OCC(=O)NC2CCCCC2)cc1 | -9 | -1 | i | i | i | i
Cc1ccc(C(=O)Nc2nc3ccc(S(C)(=O)=O)cc3s2)o1 | 38* | -0.24 | i | i | i | i
Cc1ccccc1NC(=O)CC1C(=O)Nc2ccccc2N1CC(=O)N(C)C1CCS(=O)(=O)C1 (centres undefined) | · | · | · | · | i | ·
CCOc1ccc(C(C)NC(=S)NCc2ccc(F)cc2)cc1 (centres undefined) | -7 | 1.6 | i | i | i | i
CCCN1CCC(=O)N([C@H](CN=[N+]=[N-])CC(C)C)CC1 | -11 | 0.65 | i | i | i | i
C=C(C)COc1ccc(-c2nc(N)ncc2Oc2ccccc2OC)c(O)c1 | · | · | · | · | -9.2* | ·
Cc1c(C)n(Cc2ccc(F)cc2)c2ccc(C(=O)NCCCN3CCOCC3)cc12 | -12 | -4.8* | i | i | i | i
O=C(CCc1ccncc1)NC1CCCc2c1cnn2-c1cc(F)cc(F)c1 (centres undefined) | -8 | 0.01 | i | i | i | i
Cc1ccc(S(=O)(=O)Nc2cncnc2NS(=O)(=O)c2ccc(C)cc2)cc1 | · | · | · | · | i | ·
O=C(NC(=S)Nc1ccc(CN2CCCCC2)cc1)c1cccc(OCc2ccccc2)c1 | -43 | 1.6 | 8* | i | i | i
Cc1ccc(C)c(-n2c(-c3ccc(Br)cc3)csc2=NC(=O)c2ccccc2F)c1 | -5 | -0.31 | i | i | i | -7.7*
CC(C)CS(=O)(=O)C1=NSC2=NC(=O)/C(=C\c3ccc(OC(=O)c4ccco4)cc3)C(=N)N21 | -8 | -4.4* | i | i | i | i
NNC(=S)NC1CCCCCCCCCCC1 | -18 | -2 | 8* | i | i | i
